Most compounds without a hit are left out; they make up all but 2.3% or so of the library.
ABCG2 block = ABCG2 efflux pump inhibitors, primary screen, multiplex with ABCB1, IgMXP3 cells, flow cytometry | inhibition, % at 6.6 µM | hit rate 0.1% among 190,000 | AID 1325, 2008 | JC-1 efflux | Broad substrate specificity ATP-binding cassette transporter ABCG2 (Homo sapiens), Q9UNQ0;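 active = inhibition above 80%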;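 also: 0% = DMSO and 100% = nicardipine control wells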
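material = IgMXP3 (ABCG2) plus far-red-tagged CCRF-Adr (ABCB1) cells | amount = 3 million cells/mL, equal mix of both lines | also added = JC-1 transporter substrate | dosing = one concentration, 6.6 µM final | schedule = 10 min at 25 °C | measured by = flow cytometric JC-1 green MFI at 530 nm | read-out basis = percent efflux inhibition, scaled nicardipine 100% to DMSO 0%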
MEKK2 mut-MEK5 = MEK5 binding signal on mutant MEKK2 PB1, primary screen, biochemical, multiplex bead flow cytometry, Alexa488-MEK5; Alexa488-MEK5 binding to MEKK2 mutant; percent response, % at 10 µM; hit rate 0.35% among 290,000; AID 1530, 2009; in the data active = percent response above about 24%, passing the limit was not always enough
ABCB1 inh = ABCB1 efflux pump inhibitors, primary screen, cell-based, multiplex, flow cytometry, ABCG2 counter-screen | inhibition, % at 6.6 µM | hit rate 0.067% among 190,000 | CCRF-Adr cells, JC-1 efflux | ATP-dependent translocase ABCB1 (Homo sapiens), P08183; in the data active = inhibition above about 40%;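 also: 0% = vehicle and 100% = reference inhibitor; higher value means more JC-1 retained so stronger ABCB1 efflux block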
MEKK2wt PB1 HTS = modulators of MEK5 binding to wildtype MEKK2, primary screen, biochemical, multiplex bead flow cytometry, Alexa488-MEK5; hit rate 1.1% among 290,000; Alexa488-MEK5 binding to MEKK2 WT; actives lie on both sides; binding response (% of control), % at 10 µM; in the data active = binding response below about 67% or above about 130%
MEKK3 PB1 HTS = modulators of MEKK3-MEK5 PB1 binding, primary screen, biochemical, wildtype MEKK3, multiplex bead flow cytometry, Alexa488-MEK5; Mitogen-activated protein kinase kinase kinase 3 (Homo sapiens), Q99759; bead-based flow cytometry, Alexa488-MEK5 binding to MEKK3; actives lie on both sides; 0 = blocked by unlabeled MEK5, 100 = vehicle; binding response (% of control), % at 10 µM; hit rate 1.4% among 290,000; AID 1529, 2009;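 active = binding response more than 3 SD above or below the average of its plate-row segment, actives on both sides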;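 also: Alexa488 bead fluorescence after subtracting the streptavidin-only scavenger bead signal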
* marks the source's active call; other numbers are inactive results; . = no result given; + = active, no number; [ ] = dose if it differs, or a comment.

SMILES	ABCG2 block	MEKK2 mut-MEK5	ABCB1 inh	MEKK2wt PB1 HTS	MEKK3 PB1 HTS
COCCCC1CCN(C(=O)C2CCC(=O)N(CC3CCCCC3)C2)CC1 (configuration not stated)	.	5	.	109	103
COCCCNC(=O)CCCN1C(=O)c2cccnc2Sc2ccccc21	.	-1	.	104	102
CN1/C(=C\C(=S)NC(=O)c2ccccc2Cl)C(C)(C)c2ccccc21	1	0	0	1.0*	86
Cn1cc(/C=C2\SC(=S)N(NC(=O)c3cccc(Cl)c3)C2=O)c2ccccc21	.	-9	.	48*[inhibitor]	88
Cc1ccc(C)c(NC(=O)C2CCCN(c3cnccn3)C2)c1 (configuration not stated)	.	1	.	99	100
CCn1c(C)c(C)c2cc(C(=O)NCCCN3CCCC3)ccc21	.	14	.	144*	104
Cc1cccc2nc(-c3ccco3)oc(=O)c12	.	0	.	105	105
Cc1nn2c(Nc3ccccc3)c3c(nc2c1-c1ccccc1)CCC3	12	2	1	113	176*
O=C1c2ccccc2NC2(CCCC2)N1O	1	15	0	113	110
Cc1ccsc1C(C(=O)NCc1ccccc1)N(C(=O)c1csnn1)c1ccccc1 (configuration not stated)	.	11	.	101	99
Cc1ccc2nc(N(CCCN(C)C)C(=O)c3ccc(S(=O)(=O)N4CCCCCC4)cc3)sc2c1	.	28*	.	171*	108
CCc1ccc(C(=O)Cc2cc3cccc(OC)c3oc2=O)cc1	.	2	.	98	101
Cc1ccc(Cc2c(C)nc3nc(SCC(=O)NCCCN4CCCC4)nn3c2C)cc1	.	21	.	147*	109
COc1ccc(-n2c(SCCNCCO)nc3sc4c(c3c2=O)CCCC4)cc1	.	24*	.	144*	108
O=C(O)CCCC(=O)Nc1ccccc1SCCS(=O)(=O)c1ccc(Cl)cc1	.	3	.	98	100
CN1C(=O)Cc2cc(S(=O)(=O)Nc3ccc(Cl)cc3)ccc21	.	-2	.	104	103
CC1=N/C(=C/c2cc(Br)cc(Br)c2O)C(=O)O1	.	1	.	106	100
CN(C)CCCN(C(=O)C1COc2ccccc2O1)c1nc2ccc(F)cc2s1 (configuration not stated)	1	0	0	129	97
COc1ccc(C(=O)CC(SCC(NC(C)=O)C(=O)O)c2ccc(Cl)cc2)cc1OC (configuration not stated)	.	7	.	117	105
O=C(NCCCN1CCOCC1)c1ccc(S(=O)(=O)N2CCOCC2)cc1	0	5	0	103	103
Cc1ccc(C2=CSC3=NS(=O)(=O)CCN23)cc1	1	-2	0	88	89
CCC(=O)N1N=C(c2cccs2)CC1c1ccco1 (configuration not stated)	0	1	0	13*	103
O=C(Nc1cc(Cl)cc(Cl)c1)C1CCCC1	.	4	.	108	107
Cc1ccc(C)c(OCC(O)CN2CCC(CN3C(=O)c4cccc5cccc(c45)C3=O)CC2)c1 (configuration not stated)	3	6	6	162*	112
CCOc1ccc2nc(N(CCN(C)C)C(=O)c3cc4ccccc4cc3OC)sc2c1	.	21	.	137*	104
SMILES	ABCG2 block	MEKK2 mut-MEK5	ABCB1 inh	MEKK2wt PB1 HTS	MEKK3 PB1 HTS
CC(C)c1ccc(C(C)NCCS(=O)(=O)c2ccc(Cl)cc2)cc1 (configuration not stated)	.	9	.	108	102
CN(C)CCCN(C(=O)c1ccc(C(=O)c2ccccc2)cc1)c1nc2c(F)cccc2s1	.	13	.	143*	108
COc1ccc(/C=C(\NC(=O)c2ccco2)C(=O)N2CCCCC2)cc1	.	-2	.	93	97
Nc1nn(-c2ccccc2)c(N)c1N=Nc1ccccc1F	14	0	1	102	129*
CN(C)CCN(C(=O)c1ccc(S(=O)(=O)N2CCc3ccccc32)cc1)c1nc2ccc(F)cc2s1	.	14	.	124	102
O=C(Nc1ccc(NC(=O)c2ccccc2Cl)cc1)c1cccnc1	.	-28	.	53*[inhibitor]	39*[inhibitor]
CCN1CCN(C(=O)CN2C(=O)COc3ccc(C)cc32)CC1	.	1	.	104	104
CC(=O)CSc1nc2c(c(=O)[nH]c(=O)n2C)n1CCCc1ccccc1	.	1	.	104	102
Oc1ccc(-c2nc3ccccc3s2)c(O)c1	.	2	.	-2.0*	93
Cc1ccc(S(=O)(=O)C2(C(=O)N(C)C3CCCCC3)CC2)cc1	1	5	1	111	109
Cc1cc(NC(=O)/C=C/c2ccccc2Cl)n(-c2nc3ccccc3[nH]2)n1	-4	1	0	117	150*
CCOc1cccc2sc(N(CCCN(C)C)C(=O)c3ccc(S(=O)(=O)N4CCCCCC4)cc3)nc12	.	23	.	149*	103
COc1ccc(-c2cnc(N)n2C)cc1	1	-36	0	-8.0*	98
Cc1cccn2c(=O)c3cc(C#N)c(=NC(=O)c4ccncc4)n(CCCOC(C)C)c3nc12	2	-3	1	96	97
COc1ccc(/C=N/NC(=O)CCn2nc(C)cc2C)cc1O	.	6	.	103	100
Cc1ccccc1OCC(O)CN1CCC(C)CC1 (configuration not stated)	6	-47	-1	0.0*[inhibitor]	1.0*[inhibitor]
COc1ccc(-c2nn(-c3ccccc3)cc2/C=C/C(=O)OCC(=O)Nc2ccc(C#N)cc2)cc1	10	-1	0	106	96
O=C(CCc1ccccc1)Nc1ccnn1C1CCN(C/C=C/c2ccccc2)CC1	.	27*	.	126	108
COc1cccc2sc(N(CCCN(C)C)C(=O)c3ccc(S(=O)(=O)N4CCc5ccccc5C4)cc3)nc12	.	38*	.	192*	107
Oc1ccc2ccccc2c1C=Nc1cc(C(F)(F)F)ccc1N1CCCC1	-3	17	-1	6.0*	95
CCOc1ccccc1NC(=O)CSc1nnc2ccc(-c3ccncc3)nn12	5	-4	1	98	103
CCOC(=O)c1c(CSC(=N)N)n(-c2ccc(Br)cc2)c2cc(Br)c(OC(C)=O)cc12	6	17	1	143*	103
Cc1nnc(N2CCOCC2)c2nn(-c3cccc(Cl)c3)c(C)c12	7	85*	1	80	122
O=C(c1cc2nc(-c3cccs3)cc(C(F)(F)F)n2n1)N1CCCc2ccccc21	100*	7	20	100	108
